Activity calls are given as the source filed them. No cut-off for these calls is given here.
Tests used:
[1] = biological target: T1, Glycogen synthase kinase-3 beta (Homo sapiens, UniProt P49841); assay: Inhibition of recombinant GST-tagged GSK-3beta (unknown origin) expressed in Escherichia coli BL21 assessed as phosphate incorporation in CREB
Target sequence in this assay (P49841 whole entry): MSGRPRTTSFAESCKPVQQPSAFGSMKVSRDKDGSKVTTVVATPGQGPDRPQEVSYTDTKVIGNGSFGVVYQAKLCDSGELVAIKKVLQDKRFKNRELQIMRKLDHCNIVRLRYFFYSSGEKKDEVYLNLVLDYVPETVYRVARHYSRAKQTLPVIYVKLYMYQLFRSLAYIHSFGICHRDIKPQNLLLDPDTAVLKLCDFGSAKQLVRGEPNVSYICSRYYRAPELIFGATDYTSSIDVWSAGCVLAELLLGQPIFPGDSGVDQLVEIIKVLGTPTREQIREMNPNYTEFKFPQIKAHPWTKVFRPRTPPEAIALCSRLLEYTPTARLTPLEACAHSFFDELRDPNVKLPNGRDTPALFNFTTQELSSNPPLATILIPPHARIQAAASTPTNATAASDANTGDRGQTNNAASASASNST

[2] = biological target: T1, Glycogen synthase kinase-3 beta; assay: Inhibition of GSK-3beta in human SH-SY5Y cells assessed as reduction of amyloid beta (25 to 35)-induced Tau hyperphosphorylation at Ser396 at 10 uM incubated for 1 hr prior to amyloid beta (25 to 35) induction measured after 6 hrs by Western blotting analysis; format: cell-based
Method in brief: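 SH-SY5Y cells (ATCC) in 1:1 DMEM:Ham's F12 with 10% FBS and 1% penicillin/streptomycin, 5% CO2. Grown to ~80% confluence, serum-deprived 12 h, inhibitor added 1 h before Aβ25–35 for another 6 h. Lysed in SDS loading buffer, run on 10% SDS-PAGE, blotted to PVDF, probed with rabbit anti-Tau pS396, ECL detection.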
Target sequence in this assay (P49841 whole entry, looked up): as the sequence (P49841 whole entry) above

[3] = biological target: T1, Glycogen synthase kinase-3 beta; assay: Inhibition of recombinant GST-tagged GSK-3beta (unknown origin) expressed in Escherichia coli BL21 assessed as phosphate incorporation in CREB at 20 ug/mL relative to control
Method in brief: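 GST-GSK-3β expressed in E. coli BL21-CodonPlus (DE3), purified by GSTrap and thrombin-cleaved. Activity measured by Z'-LYTE kinase assay at 50 nM final enzyme. Run in triplicate with blanks subtracted. Activity given as pmol phosphate incorporated into CREB per minute or as percent of maximal activity.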
Target sequence in this assay (P49841 whole entry, looked up): as the sequence (P49841 whole entry) above

[4] = biological target: T2, Protein kinase C epsilon type (Homo sapiens, UniProt Q02156); assay: Inhibition of recombinant PKCE (unknown origin) expressed in baculovirus expression system
T2 sequence (Q02156 whole entry): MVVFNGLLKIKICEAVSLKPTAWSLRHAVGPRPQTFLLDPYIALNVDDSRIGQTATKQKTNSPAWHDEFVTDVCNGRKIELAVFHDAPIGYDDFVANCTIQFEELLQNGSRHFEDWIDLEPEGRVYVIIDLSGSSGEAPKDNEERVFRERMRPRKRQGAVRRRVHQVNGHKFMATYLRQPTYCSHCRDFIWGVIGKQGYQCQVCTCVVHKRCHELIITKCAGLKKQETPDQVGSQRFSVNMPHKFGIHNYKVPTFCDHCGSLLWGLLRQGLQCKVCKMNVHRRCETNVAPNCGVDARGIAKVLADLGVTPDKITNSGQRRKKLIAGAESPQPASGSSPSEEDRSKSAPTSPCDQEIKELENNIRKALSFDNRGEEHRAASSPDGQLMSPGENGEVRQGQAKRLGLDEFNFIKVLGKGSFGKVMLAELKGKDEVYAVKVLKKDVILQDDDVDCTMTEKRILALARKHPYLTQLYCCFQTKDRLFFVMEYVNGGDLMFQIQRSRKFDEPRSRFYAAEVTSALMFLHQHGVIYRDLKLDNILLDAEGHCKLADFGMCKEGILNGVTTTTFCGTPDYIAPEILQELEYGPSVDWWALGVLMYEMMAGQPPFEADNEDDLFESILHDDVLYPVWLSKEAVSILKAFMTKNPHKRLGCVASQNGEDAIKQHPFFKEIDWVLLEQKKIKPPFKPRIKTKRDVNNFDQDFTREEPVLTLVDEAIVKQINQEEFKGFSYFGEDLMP

[5] = biological target: T3, Inhibitor of nuclear factor kappa-B kinase subunit beta (Homo sapiens, UniProt O14920); assay: Inhibition of recombinant IKK2 (unknown origin) expressed in baculovirus expression system
T3 sequence (O14920 whole entry): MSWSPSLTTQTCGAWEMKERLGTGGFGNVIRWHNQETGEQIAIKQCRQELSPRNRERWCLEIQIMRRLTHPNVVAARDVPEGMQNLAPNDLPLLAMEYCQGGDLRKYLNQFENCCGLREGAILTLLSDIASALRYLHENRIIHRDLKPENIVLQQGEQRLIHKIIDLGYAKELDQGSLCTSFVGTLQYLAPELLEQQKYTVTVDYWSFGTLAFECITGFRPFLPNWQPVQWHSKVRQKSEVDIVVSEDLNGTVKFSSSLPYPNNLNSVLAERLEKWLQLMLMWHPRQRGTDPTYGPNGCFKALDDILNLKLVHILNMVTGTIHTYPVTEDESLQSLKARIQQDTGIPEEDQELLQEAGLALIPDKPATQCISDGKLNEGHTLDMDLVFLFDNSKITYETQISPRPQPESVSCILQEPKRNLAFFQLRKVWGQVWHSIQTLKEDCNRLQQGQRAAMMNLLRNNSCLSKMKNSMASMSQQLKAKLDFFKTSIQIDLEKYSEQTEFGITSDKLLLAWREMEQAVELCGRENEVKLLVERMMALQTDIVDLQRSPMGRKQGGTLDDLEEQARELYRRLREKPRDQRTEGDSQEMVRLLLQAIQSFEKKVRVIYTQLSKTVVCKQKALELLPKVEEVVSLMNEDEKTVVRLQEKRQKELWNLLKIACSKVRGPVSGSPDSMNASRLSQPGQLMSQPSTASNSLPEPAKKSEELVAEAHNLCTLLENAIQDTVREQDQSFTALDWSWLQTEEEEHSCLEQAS
Method in brief: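 Recombinant kinase expressed in the Bac-to-Bac baculovirus system, tested in a Z'-LYTE kinase assay kit.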

[6] = biological target: Dual specificity mitogen-activated protein kinase kinase 1 (Homo sapiens, UniProt Q02750); assay: Inhibition of recombinant MEK1 (unknown origin) expressed in Escherichia coli
Method in brief: (§1)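 E. coli-expressed recombinant kinase tested in a Z'-LYTE kinase assay kit.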

Aurora kinase A = biological target: T4, Aurora kinase A (Homo sapiens, UniProt O14965); assay: Inhibition of recombinant aurora kinase A (unknown origin) expressed in Escherichia coli; method in brief: as §1
T4 sequence (O14965 whole entry): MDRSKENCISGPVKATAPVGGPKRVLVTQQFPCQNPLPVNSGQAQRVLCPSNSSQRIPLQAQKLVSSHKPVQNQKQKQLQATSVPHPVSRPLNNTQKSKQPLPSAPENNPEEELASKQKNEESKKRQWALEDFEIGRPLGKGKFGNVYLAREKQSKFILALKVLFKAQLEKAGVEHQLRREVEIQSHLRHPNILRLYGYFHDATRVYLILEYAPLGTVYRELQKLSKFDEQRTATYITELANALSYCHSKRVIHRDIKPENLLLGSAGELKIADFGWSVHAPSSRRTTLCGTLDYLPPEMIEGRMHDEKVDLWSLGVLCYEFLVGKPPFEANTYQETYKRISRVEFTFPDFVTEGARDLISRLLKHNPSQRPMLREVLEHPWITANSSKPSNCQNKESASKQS

[7] = biological target: Mitogen-activated protein kinase 3 (Homo sapiens, UniProt P27361); assay: Inhibition of recombinant ERK1 (unknown origin) expressed in Escherichia coli; method in brief: as §1
Chain of Mitogen-activated protein kinase 3 (P27361 whole entry): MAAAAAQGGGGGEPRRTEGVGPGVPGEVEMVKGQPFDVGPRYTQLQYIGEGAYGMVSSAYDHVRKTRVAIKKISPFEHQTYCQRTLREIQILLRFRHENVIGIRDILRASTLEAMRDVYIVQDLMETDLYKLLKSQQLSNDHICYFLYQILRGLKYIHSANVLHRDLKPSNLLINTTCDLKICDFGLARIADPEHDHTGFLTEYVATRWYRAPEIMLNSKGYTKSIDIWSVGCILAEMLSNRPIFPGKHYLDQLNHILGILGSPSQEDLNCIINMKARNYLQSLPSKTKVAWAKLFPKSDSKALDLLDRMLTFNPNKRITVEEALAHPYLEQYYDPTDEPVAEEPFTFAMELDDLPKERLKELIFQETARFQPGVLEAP

Chain of Dual specificity mitogen-activated protein kinase kinase 1 (Q02750 whole entry): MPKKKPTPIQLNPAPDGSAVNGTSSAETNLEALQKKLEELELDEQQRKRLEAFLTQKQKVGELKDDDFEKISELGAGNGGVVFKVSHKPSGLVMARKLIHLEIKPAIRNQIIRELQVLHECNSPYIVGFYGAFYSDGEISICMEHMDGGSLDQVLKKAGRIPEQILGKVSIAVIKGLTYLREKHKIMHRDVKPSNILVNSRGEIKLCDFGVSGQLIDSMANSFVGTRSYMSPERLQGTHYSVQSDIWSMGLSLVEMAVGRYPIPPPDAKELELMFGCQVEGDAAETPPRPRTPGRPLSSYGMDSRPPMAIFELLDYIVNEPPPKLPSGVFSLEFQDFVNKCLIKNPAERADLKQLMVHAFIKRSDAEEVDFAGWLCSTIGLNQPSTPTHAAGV

| SMILES | IC50 [1] | inhibition [2] | other results |
| --- | --- | --- | --- |
| Cn1cc(C2=C(c3nn(CCCO)c4ncccc34)C(=O)NC2=O)c2ccccc21 | 1.09 µM | Active | – |
| Cn1cc(C2=C(c3nn(CCCN4CCOCC4)c4ncccc34)C(=O)NC2=O)c2ccccc21 | 0.75 µM | Active | – |
| C=Cn1cc(C2=C(c3nn(CCCN4CCOCC4)c4ncccc34)C(=O)NC2=O)c2ccccc21 | 8.84 µM | – | – |
| O=C1NC(=O)C(c2nn(CCCN3CCOCC3)c3ncccc23)=C1c1cn(CCCN2CCOCC2)c2ccccc12 | 1.29 µM | inactive | – |
| NC(=O)NN1C(=O)C(c2c[nH]c3ccccc23)=C(c2n[nH]c3ncccc23)C1=O | – | – | inhibition [3]: -6.81% |
| Cn1cc(C2=C(c3nn(CCn4ccnc4)c4ncccc34)C(=O)NC2=O)c2ccccc21 | 0.81 µM | Active | IC50 [4]: > 40 µM; IC50 [5]: > 40 µM; IC50 [6]: > 40 µM; IC50 (Aurora kinase A): > 40 µM; IC50 [7]: > 40 µM |
| Cn1cc(C2=C(c3nn(CCCCn4ccnc4)c4ncccc34)C(=O)NC2=O)c2ccccc21 | 0.96 µM | – | – |
| O=C1NC(=O)C(c2nn(CCCN3CCOCC3)c3ncccc23)=C1c1cn(Cc2ccccc2)c2ccccc12 | 1.9 µM | – | – |
| O=CNN1C(=O)C(c2c[nH]c3ccccc23)=C(c2n[nH]c3ncccc23)C1=O | – | – | inhibition [3]: -7.42% |
| C=CCn1cc(C2=C(c3nn(CCCN4CCOCC4)c4ncccc34)C(=O)NC2=O)c2ccccc21 | 0.96 µM | – | – |
| CN(C)CCCn1nc(C2=C(c3cn(C)c4ccccc34)C(=O)NC2=O)c2cccnc21 | 5.69 µM | – | – |
| CN1CCN(CCCn2nc(C3=C(c4cn(C)c5ccccc45)C(=O)NC3=O)c3cccnc32)CC1 | 3.34 µM | – | – |
| NN1C(=O)C(c2c[nH]c3ccccc23)=C(c2n[nH]c3ncccc23)C1=O | – | – | inhibition [3]: 28.6% |
| COC(=O)CN1C(=O)C(c2c[nH]c3ccccc23)=C(c2n[nH]c3ncccc23)C1=O | – | – | inhibition [3]: 51.5% |
| O=C1C(c2c[nH]c3ccccc23)=C(c2n[nH]c3ncccc23)C(=O)N1c1ccccc1 | – | – | inhibition [3]: 4.14% |
| O=C1NC(=O)C(c2nn(CCCN3CCOCC3)c3ncccc23)=C1c1c[nH]c2ccccc12 | 0.83 µM | Active | – |
| Cn1cc(C2=C(c3n[nH]c4ncccc34)C(=O)NC2=O)c2ccccc21 | 12.3 µM | – | – |
| CC(C)n1cc(C2=C(c3nn(CCCN4CCOCC4)c4ncccc34)C(=O)NC2=O)c2ccccc21 | 0.38 µM | Active | IC50 [4]: > 40 µM; IC50 [5]: > 40 µM; IC50 [6]: > 40 µM; IC50 (Aurora kinase A): > 40 µM; IC50 [7]: > 40 µM |
| Cn1cc(C2=C(c3nn(CCCn4ccnc4)c4ncccc34)C(=O)NC2=O)c2ccccc21 | 4.89 µM | – | – |
| Cn1cc(C2=C(c3nn(CCN4CCOCC4)c4ncccc34)C(=O)NC2=O)c2ccccc21 | 0.36 µM | Active | IC50 [4]: > 40 µM; IC50 [5]: > 40 µM; IC50 [6]: > 40 µM; IC50 (Aurora kinase A): > 40 µM; IC50 [7]: > 40 µM |
| Cn1cc(C2=C(c3nn(CCCCN4CCOCC4)c4ncccc34)C(=O)NC2=O)c2ccccc21 | 0.46 µM | – | – |
| NC(=S)NN1C(=O)C(c2c[nH]c3ccccc23)=C(c2n[nH]c3ncccc23)C1=O | – | – | inhibition [3]: 33.7% |
| CC(C)CN1C(=O)C(c2c[nH]c3ccccc23)=C(c2n[nH]c3ncccc23)C1=O | – | – | inhibition [3]: 45.7% |
| O=C1NC(=O)C(c2nn(CCCN3CCOCC3)c3ncccc23)=C1c1cn(CCCn2ccnc2)c2ccccc12 | 0.68 µM | inactive | – |
| Cn1cc(C2=C(c3nn(CCCN4CCCCC4)c4ncccc34)C(=O)NC2=O)c2ccccc21 | 2.66 µM | – | – |
| O=C1NC(=O)C(c2n[nH]c3ncccc23)=C1c1c[nH]c2ccccc12 | 7.31 µM | – | – |

From ChEMBL document CHEMBL3098097, “Design, synthesis and evaluation of 7-azaindazolyl-indolyl-maleimides as glycogen synthase kinase-3β (GSK-3β) inhibitors” (Eur J Med Chem, 2013)
